According to ChEMBL document CHEMBL1144024, “Low molecular weight lignin suppresses activation of NF-kappaB and HIV-1 promoter” (Bioorg Med Chem, 2008):
≈ marks a conversion by molar mass, not a printed value.

Legend:
[1] = tested on: Human immunodeficiency virus 1; test: Inhibition of HIV1 5'-long terminal repeat promoter expression in human 293T cells by luciferase assay; format: functional; details: Human immunodeficiency virus 1, HEK-293T
Method in brief: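 293-T cells co-transfected in 10-cm dishes with 5 lg CD-12-luc LTR reporter plus 0.008 lg pCMV-β-galactosidase. Replated after 2 h and cultured 4 h, then exposed to test agent or vehicle for 20 h (lignins) or 21 h (model compounds). Luciferase chemiluminescence normalized to β-galactosidase. IC50 reported; lignin data are means of three independent experiments.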

[2] = Inhibition of TNF-induced NF-kappaB activation in human […] cells by luciferase assay; format: cell-based
Method in brief: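 293-T cells co-transfected with 5 lg NF-κB luciferase reporter plus 0.008 lg pCMV-β-galactosidase, then replated after 2 h. Cultured 19 h (lignins) or 20 h (model compounds) before 1 h pretreatment with test agent. Stimulated with 3 ng/ml TNFα for 5 h. Luciferase chemiluminescence normalized to β-galactosidase activity; IC50 reported.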

Compound	IC50 [1] [µg/mL]	IC50 [2] [µg/mL]
COc1cc([C@H]2Oc3c(OC)cc(/C=C/CO)cc3[C@@H]2CO)ccc1O	34 (≈ 94.9 µM)	19 (≈ 53 µM)
CCCc1cc(OC)c(O)c(-c2cc(CCC)cc(OC)c2O)c1	> 150	> 150
COc1cc([C@@H](O)[C@@H](CO)c2ccc(O)c(OC)c2)ccc1O	> 150	> 150
COc1cc([C@@H]2OC[C@@H]3[C@H]2CO[C@H]3c2ccc(O)c(OC)c2)ccc1O (single isomer, unassigned) [(+)-PINORESINOL]	> 150	49 (≈ 137 µM)

The remaining lines, values ahead:

IC50 [1] [µg/mL]	IC50 [2] [µg/mL]	Compound
> 150	126 (≈ 393 µM)	COc1cc([C@@H](O)[C@@H](CO)Oc2ccccc2OC)ccc1O
107 (≈ 336 µM)	43 (≈ 135 µM)	COc1cc(C(=O)[C@@H](CO)Oc2ccccc2OC)ccc1O
